DNMT1 block = DNMT1 (human) enzyme inhibition. P26358. DNMT1 molecular beacon, Hinp1I cleavage, fluorescence. inhibition (reported as % activation of signal), % at 10 µM. 360,000 compounds, 0.83% hits; in the data active = inhibition above about 50%
Scp1 inh = Scp-1 (human) phosphatase inhibition; Q9GZU7; Recombinant Scp1, phosphopeptide, malachite green phosphate absorbance; inhibition, % at 20 µM; 340,000 compounds, 0.88% hits;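 active = inhibition above about 50% at 20 µM, limit read from the data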
Target sequence (Q9GZU7 76-261 limits assumed): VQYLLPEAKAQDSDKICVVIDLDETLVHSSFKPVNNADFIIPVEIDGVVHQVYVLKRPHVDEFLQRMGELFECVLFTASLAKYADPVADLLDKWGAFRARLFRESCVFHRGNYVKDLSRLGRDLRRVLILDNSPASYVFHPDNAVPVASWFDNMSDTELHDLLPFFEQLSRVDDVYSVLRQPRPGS
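System: truncated SCP-1 phosphatase (76-261aa); medium: Tris acetate buffer pH 5.5 with MgCl2 and Tween-20; incubation: 45 min room-temperature reaction, 5 min colour, 30 min stabiliser; compound: single 20 µM dose, 1% DMSO; reagent: Phosphorylated 17-residue peptide substrate; read-out: % inhibition at 20 µM; technique: colorimetric free-phosphate detection, absorbance 630 nm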
GRK2 aptamer HTS = blocks RNA aptamer binding to human GRK2. bead flow cytometry, FAM-aptamer displacement from GRK2. inhibition of aptamer binding, % at 10 µM. AID 488847. 330,000 compounds, 0.59% hits;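 active = inhibition of aptamer binding above 40%, roughly 3 SD of noise, on plates passing a quality check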;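 note: median bead fluorescence of bound FAM aptamer so fluorescent compounds give negative values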
STEP block = inhibitors of human striatal-enriched phosphatase STEP; P54829; recombinant STEP, OMFP fluorogenic substrate, fluorescence; inhibition, % at 20 µM; 360,000 compounds, 0.25% hits; AID 588621;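 active = inhibition at 20 µM, scaled per plate between control wells, above about 37%, limit read from the data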
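medium = Bis-Tris buffer pH 6.0, 2.5 mM DTT, 0.005% Tween 20 | test system = STEP (striatal-enriched tyrosine phosphatase) enzyme, cell-free | measure = normalized % inhibition | compound dosing = 20 µM, 1% DMSO | also added = 25 µM OMFP | schedule = reaction 20 min, ambient temperature | measured by = fluorescence read at 480 nm ex / 540 nm em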
LMPTP inh = blocks human LMPTP phosphatase. 360,000 compounds, 0.22% hits. P24666. recombinant LMPTP-A, OMFP fluorogenic substrate, fluorescence intensity. inhibition, % at 20 µM;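 active = compounds that cut the enzyme signal by at least half of the control window in the single-dose screen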
Target sequence (P24666 whole entry, looked up): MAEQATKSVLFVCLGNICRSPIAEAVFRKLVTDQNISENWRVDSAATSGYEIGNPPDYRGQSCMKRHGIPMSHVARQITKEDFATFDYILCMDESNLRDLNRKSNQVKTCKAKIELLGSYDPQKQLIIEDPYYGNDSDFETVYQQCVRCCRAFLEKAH
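Test system – LMPTP-A phosphatase enzyme · Quantity – 0.625 nM LMPTP-A final · Reagent – OMFP substrate, 400 µM final · Dosing – one test concentration per compound, 20 µM, with 3% DMSO overall · Timing – 50 min enzyme reaction at room temperature, protected from light · Detection – fluorescence intensity · Controls – substrate-only low control, DMSO enzyme-plus-substrate high control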
SUMO1 PPI mod = SUMO1-SIM interaction modulation. AID 602429. P63165. 360,000 compounds, 0.33% hits. inhibition, % at 20 µM. SUMO1 binding to a labelled peptide, TR-FRET, 1 h; in the data active = inhibition above about 37%
Target sequence (P63165 whole entry, looked up): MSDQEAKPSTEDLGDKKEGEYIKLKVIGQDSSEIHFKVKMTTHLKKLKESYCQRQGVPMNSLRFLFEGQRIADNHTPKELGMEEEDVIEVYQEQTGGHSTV
GRK2 CP1 = confirmation of human GRK2 inhibitors displacing RNA aptamer; aptamer displacement, % at 10 µM; bead-bound GRK2, FAM-aptamer displacement, flow cytometry; shares compounds with GRK2 aptamer HTS; 2,000 compounds, 4% hits; AID 504451;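 active = aptamer displacement above 40%, near three times the noise of non-fluorescent compounds, on plates passing quality checks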;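 note: negative values mostly reflect intrinsic compound fluorescence rather than true enhancement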
Aptamer quench SP = quenches fluorescent RNA aptamer, GRK2 hit artifact; shares compounds with GRK2 aptamer HTS; Carboxyfluorescein RNA aptamer on beads, flow cytometry quenching; active compounds read low; fluorescence response (% of DMSO), % at 10 µM; 2,000 tested, under 10 active;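 active = compounds that quench the bead-bound fluorescent RNA probe, cutting fluorescence to under half of the solvent control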;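 note: counterscreen run without GRK2 so only probe quenching by compound is measured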
GRK2 confirm 2 = confirmation of human GRK2 inhibitors binding RNA aptamer site; bead-bound GRK2, FAM-aptamer displacement, flow cytometry; inhibition of aptamer binding, % at 10 µM; 360 tested, under 10 active; AID 504782; shares compounds with GRK2 aptamer HTS;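 active = inhibition of aptamer binding above 40%, about triple the noise seen with nonglowing compounds, on plates passing quality control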;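 note: negative values mostly come from compounds that fluoresce themselves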
FAM quench CP2 = counter-screen for GRK2 binding hits: quenchers of fluorescent RNA aptamer | shares compounds with GRK2 aptamer HTS | carboxyfluorescein RNA aptamer beads, flow cytometry quenching; active compounds read low | fluorescence response vs DMSO, % at 10 µM | 360 tested, under 10 active;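 active = response vs DMSO under 50%, meaning signal dropped by over half, treated as fluorescence quencher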;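 note: labelled aptamer on streptavidin beads without GRK2 as a quench counter-screen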
A number is an active result; 0 = inactive; - = no result given. Only some compounds are listed: those with a hit (about 2.1% of all), similar ones and a draw of the others.

SMILES	DNMT1 block	Scp1 inh	GRK2 aptamer HTS	STEP block	LMPTP inh	SUMO1 PPI mod	GRK2 CP1	Aptamer quench SP	others
CC1=CC(=O)Nc2ccccc2S1	0	0	-	0	0	0	-	-
Nc1c(C(=O)Nc2ccc(Br)cc2)sc2nc(N3CCOCC3)c3c(c12)CCCC3	50	-	-	0	0	0	-	-
O=C(COc1ccc([N+](=O)[O-])cc1)NCc1cccnc1	0	0	0	0	0	0	-	-
COc1cccc(-c2cccc(-c3nc(C(=O)NCCCN4CCOCC4)cc4c3[C@H](CCO)N(S(=O)C(C)(C)C)C4)c2)c1 (some centres undefined)	0	-	-	0	0	0	-	-
N[C@@H](Cc1ccccc1)c1nnc2sc(SCc3ccccc3)nn12	0	0	55	0	0	0	0	0
O=C(O)Cc1ccc(-c2ccccc2-c2ccccc2)cc1	0	0	98.0	0	0	0	0	0
Cc1sc2nc(SCC(=O)N3CCOCC3)[nH]c(=O)c2c1-c1ccccc1	0	0	93	0	0	0	-	-	GRK2 confirm 2=0;FAM quench CP2=0
O=C(NCCCn1ccnc1)c1sc2cc([N+](=O)[O-])ccc2c1Cl	0	-	-	0	0	0	-	-
NC(=O)c1ccsc1NC(=O)COC(=O)CNC(=O)c1ccc(F)cc1	0	0	55.0	0	0	0	0	0
CCOC(=O)N1CCN(C(=O)C[C@@H]2C[C@@]3(C(=O)OCC)CCC=C3N(Cc3cccc4ccccc34)C2=O)CC1	-	-	-	-	0	0	-	-
CCn1ccnc1CNC(=O)c1ccc(OC2CCN(C(=O)COC)CC2)cc1	0	0	0	0	0	0	0	0
COc1ccc2cc3cc(C(=O)N4CCN(c5ccccn5)CC4)oc3nc2c1	0	0	57.0	0	0	0	0	0
O=C(COC(=O)Cc1ccc(F)cc1)Nc1ccc2[nH]c(=O)[nH]c2c1	0	0	0	0	0	74	-	-
CC(C)NC(=O)Nc1nnc([C@@H]2C[C@H](O)[C@@H](CO)O2)s1	0	-	-	0	0	0	-	-
O=C(NCc1ccco1)c1nn2c(C(F)(F)F)cc(-c3cccs3)nc2c1Br	0	0	0	0	0	0	-	-
CCC(C)(C)NC(=O)CN(Cc1cccs1)C(=O)C(=O)Nc1ccc2c(c1)OCCO2	0	0	74.0	0	0	0	0	0
CN(C)CCN1CCN(C2CN(Cc3ccccc3)S(=O)(=O)C2)CC1 (centres undefined)	0	-	-	0	0	0	-	-
CC(C)CCNC(=O)c1ccc(-n2cnc3cccnc32)cc1	0	0	45.0	0	0	0	0	0
COc1cc(CCC(=O)Nc2nccs2)cc(OC)c1OC	0	0	0	0	0	0	0	0
Cn1c(SCC(=O)n2c3c(c4ccccc42)CCCC3)nnc1-c1ccccc1	0	0	0	0	0	0	-	-
COc1ccc(NC(=O)c2ccc(Cl)nc2)cc1S(=O)(=O)N1CCOCC1	0	0	0	0	0	0	-	-
Cc1ccc(N2C(=O)N(CC(=O)Nc3ccc(F)c(F)c3)C(=O)C2C)cc1 (centres undefined)	0	0	100.0	0	0	0	0	0
Cc1ccc(S(=O)(=O)NN=CC=CC=NNS(=O)(=O)c2ccc(C)cc2)cc1	0	-	-	0	0	0	-	-
Cc1ccc(S(=O)(=O)N2c3ccccc3OC(C(=O)OC(C)(C)C)(C(=O)OC(C)(C)C)C2CC(=O)c2ccccc2)cc1 (centres undefined)	-	-	-	-	0	0	-	-
COc1ccc(C2c3ccc(O)cc3Oc3ncn4nc(-c5ccco5)nc4c32)cc1OC (centres undefined)	0	0	57	0	0	0	0	0
SMILES	DNMT1 block	Scp1 inh	GRK2 aptamer HTS	STEP block	LMPTP inh	SUMO1 PPI mod	GRK2 CP1	Aptamer quench SP	others
COC(=O)C1CCN(C2CN(Cc3ccc(F)cc3)S(=O)(=O)C2)CC1 (centres undefined)	0	-	-	0	0	0	-	-
COc1ccccc1NS(=O)(=O)c1cccc(C(=O)OCC(=O)NC2CC2)c1	0	0	59.0	0	0	0	0	0
Cc1cc(O)cc(O)c1/C=N/NC(=O)c1ccc2c(c1)OCCO2	0	-	-	0	0	0	-	-
CCC(=O)Oc1ccc2c(C)cc(=O)oc2c1C(=O)CC	0	0	100	0	0	0	0	0
Cc1cccc(N=C2NC(=O)/C(=C\c3cccs3)S2)c1	0	0	0	0	0	0	-	-
COCCCNC(=O)c1cccc(C(=O)NCCCOC)c1	0	0	0	0	0	0	-	-
CCc1nc2ccc(C(=O)NCc3ccc4c(c3)OCO4)cn2c1N(CCC(C)C)CCN(C)C	0	-	-	0	0	0	-	-
COc1ccccc1-c1cccc(-c2nc(C(=O)N3CCCCC3)cc3c2[C@@H](CCO)N(S(=O)C(C)(C)C)C3)c1 (some centres undefined)	0	-	-	0	0	0	-	-
C=CCn1c(SC(CCO)C(=O)NCc2ccco2)nc2sc3c(c2c1=O)CCC3 (centres undefined)	0	0	0	0	0	0	-	-	GRK2 confirm 2=0;FAM quench CP2=0
CCC1Sc2ccc(S(=O)(=O)CCC(=O)N3CCc4ccccc43)cc2NC1=O (centres undefined)	0	0	57	0	0	0	0	0	GRK2 confirm 2=0;FAM quench CP2=0
C=C[C@H]1[C@H](OC2OC(CO)C(O)C(O)C2O)OC=C(C(=O)OC)[C@H]1C[C@H]1CC(=O)C[C@H](CC(=O)CCc2ccc(O)cc2)O1 (some centres undefined)	-	0	97	-	-	-	0	0
COc1cccc(CNc2ccc3[nH]c(=O)[nH]c3c2)c1OCc1ccccc1F	0	0	91	0	0	0	0	0
Oc1ccc(/C=C/c2ccc3cccc(O)c3n2)cc1Br	0	0	47	0	0	0	0	0
O=Cc1c(NCc2ccc(Cl)cc2)c2ccccc2[nH]c1=O	0	0	100	0	0	0	0	0
CC(=O)Nc1cccc(-c2ccnc3c2CC(C)(C(=O)NCc2ccc(F)c(F)c2)O3)c1 (centres undefined)	0	-	-	0	0	0	-	-
Cc1ccccc1S(=O)(=O)NC(=O)C1(C)CCN1C(=O)Cc1cccs1 (centres undefined)	0	-	-	0	0	0	-	-
COc1ccc(C2CC(c3cccs3)=NN2C(=O)c2ccc(Br)o2)cc1 (centres undefined)	0	0	86	0	0	0	-	-	GRK2 confirm 2=0;FAM quench CP2=0

Screening results deposited in PubChem BioAssay by several laboratories.
